Experimental data pooled from the literature.

| Compound | tested on | test | system | conditions | measurement | result |
| --- | --- | --- | --- | --- | --- | --- |
| COC(C)(C)CCC[C@](C)(O)[C@H]1CC[C@]2(C)[C@@H]1[C@H](O)C[C@@H]1[C@@]3(C)CC[C@H](O)C(C)(C)[C@@H]3CC[C@]12C | BEAS-2B | cell growth or viability |  | 25 µM, 24 h | inhibition | ~50% |
| CC(C)Nc1ccnc(Nc2cccc(-c3ncco3)c2)n1 | MV4-11 | cell growth or viability, ATP luminescence |  | 72 h | EC50 | 1060 nM |
| COc1cc(N2CCC(N3CCN(C)CC3)CC2)ccc1Nc1ncc(Cl)c(Nc2ccccc2S(=O)(=O)C(C)C)n1 | Staphylococcus aureus | microbial growth | NCTC8325 |  | MIC | > 30 µM |
| O=C1NC(=S)N/C1=C\c1ccc(-c2ccc(N(c3ccccc3)c3ccccc3)cc2)cc1 | Staphylococcus aureus | microbial killing, broth dilution | ATCC25923 |  | MBC | > 1000 µg/mL |
| COC(=O)c1cc(Sc2ccc(NC(=S)Nc3ccc(Cl)c(C(F)(F)F)c3)cc2)ccn1 | Staphylococcus aureus | microbial growth | NCTC8325 | 24 h | MIC | > 100 µM |
| Cc1ccc2nc(-n3nc(C(C)C)c4c3-c3ccccc3C4=O)sc2c1 | Staphylococcus aureus | microbial growth, well diffusion | NCIM5021 | 250 µg/mL | inhibition zone | 13 mm |
| c1ccc(-c2ccc(Nc3nccc(NC4CCCCC4)n3)cc2)nc1 | MV4-11 | cell growth or viability, ATP luminescence |  | 72 h | EC50 | 41 nM |
| O=C(Nc1ccc(C(=O)Nc2ccccc2)cc1)Nc1ccc(Cl)c(C(F)(F)F)c1 | Staphylococcus aureus | microbial growth | NCTC8325 | 24 h | MIC | > 100 µM |
| CC(C)Cc1nn(-c2nc3ccc(Br)cc3s2)c2c1C(=O)c1ccccc1-2 | Staphylococcus aureus | microbial growth, well diffusion | NCIM5021 | 500 µg/mL | inhibition zone | 14 mm |
| Cc1[nH]c(/C=C2\C(=O)Nc3ccc(S(=O)(=O)N(C)c4cccc(Cl)c4)cc32)c(C)c1C(=O)N1CCN(C)CC1 | Staphylococcus aureus | microbial growth | NCTC8325 |  | MIC | > 30 µM |
| CC(C)(C)Nc1ccnc(Nc2cccc(-c3cccnc3)c2)n1 | MV4-11 | cell growth or viability, ATP luminescence |  | 72 h | EC50 | 25 nM |
| Cc1nn(-c2nc3ccc(Br)cc3s2)c2c1C(=O)c1ccccc1-2 | Staphylococcus aureus | microbial growth, well diffusion | NCIM5021 | 250 µg/mL | inhibition zone | 11 mm |
| CC[C@@H]1C(=O)N(C)c2cnc(Nc3ccc(C(=O)NC4CCN(C)CC4)cc3OC)nc2N1C1CCCC1 | Staphylococcus aureus | microbial growth | NCTC8325 |  | MIC | > 30 µM |
| CC(C)c1nn(-c2nc3ccc(Br)cc3s2)c2c1C(=O)c1ccccc1-2 | Staphylococcus aureus | microbial growth, well diffusion | NCIM5021 | 125 µg/mL | inhibition zone | 11 mm |
| c1cncc(-c2cccc(Nc3nccc(NC4CCC4)n3)c2)c1 | MV4-11 | cell growth or viability, ATP luminescence |  | 72 h | EC50 | > 17000 nM |
| COc1ccc2nc(-n3nc(C)c4c3-c3ccccc3C4=O)sc2c1 | Staphylococcus aureus | microbial growth, well diffusion | NCIM5021 | 500 µg/mL | inhibition zone | 12 mm |
| c1cc(Nc2nccc(NC3CCCCC3)n2)cc(N2CCOCC2)c1 | MV4-11 | cell growth or viability, ATP luminescence |  | 72 h | EC50 | 369 nM |
